In ChEMBL document CHEMBL1128719, “The synthesis, structure-activity, and structure-side effect relationships of a series of 8-alkoxy- and 5-amino-8-alkoxyquinolone antibacterial agents” (J Med Chem, 1995) one finds MIC and IC50 data, which are given here for eight molecules.

Experiment [1] relates to Staphylococcus aureus. Briefly: In vitro antibacterial activity was tested for Staphylococcus aureus UC-76. In kind it is functional. The method in brief: (§1)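 Microtitration (microdilution) MIC determination in μg/mL against a panel of Gram-positive, Gram-negative and anaerobic organisms. Values come from duplicate or triplicate experiments and are stated accurate to ±50%.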

The test system of another experiment is Clostridioides difficile. Briefly: In vitro antibacterial activity was tested for Clostridium diff CD1-1. In kind it is functional.
The test system of the next experiment is Klebsiella pneumoniae. Nature of the experiment: In vitro antibacterial activity was tested for Klebsiella pneumoniae MGH-2. In kind it is functional. The method in brief: as §1
The subject of experiment [2] is Staphylococcus aureus. Briefly: In vitro antibacterial activity was tested for Staphylococcus aureus H228. The class given is functional. In short, it runs like this: as §1
The test system of the next experiment is Pseudomonas aeruginosa. Nature of the experiment: In vitro antibacterial activity was tested for Pseudomonas aeruginosa UI-18. The class given is functional. In short, it runs like this: as §1
In experiment [3] the test system is Peptoniphilus asaccharolyticus. Briefly: In vitro antibacterial activity was tested for Pepto asac PA 3-1. In kind it is functional. The method in brief:
as §1

A further experiment concerns V79. Nature of the experiment: Clonogenic cytotoxicity against Chinese hamster V-79 cells. The class given is functional, cell-based. To be noted: Cricetulus griseus.
The subject of another experiment is Enterobacter cloacae. Briefly: In vitro antibacterial activity was tested for Enterobacter cloacae HA2646. In kind it is functional.
Experiment [4] concerns Escherichia coli. Briefly: In vitro antibacterial activity was tested for Escherichia coli Vogel. In kind it is functional. The method in brief: as §1
A further experiment has as its system Bacteroides fragilis. Briefly: In vitro antibacterial activity against Bacteroides fragilis BFA. In kind it is functional. In short, it runs like this:
as §1

In the next experiment the test system is Providencia rettgeri. Nature of the experiment: In vitro antibacterial activity was tested for Providencia rettgeri H1771. In kind it is functional. The method in brief: as §1
The next experiment has as its system Clostridium perfringens. Briefly: In vitro antibacterial activity against Clostridium perfringens CP 3-1. The class given is functional.
The next experiment has as its system Enterococcus faecalis. Briefly: In vitro antibacterial activity was tested for Streptococcus faecalis MGH-2. In kind it is functional. The method in brief:
as §1

Experiment [5] relates to Escherichia coli. Nature of the experiment: In vitro antibacterial activity was tested for Escherichia coli H560. The class given is functional. In short, it runs like this: as §1
In a further experiment the test system is Streptococcus pyogenes. Nature of the experiment: In vitro antibacterial activity was tested for Streptococcus pyogenes C203. The class given is functional. In short, it runs like this:
as §1

Another experiment concerns Cutibacterium acnes. Briefly: In vitro antibacterial activity was tested for Propion acnes PA5-1. The class given is functional. In short, it runs like this: as §1
In the next experiment the test system is Streptococcus pneumoniae. Nature of the experiment: In vitro antibacterial activity was tested for Streptococcus pneumoniae SV-1. The class given is functional. The method in brief:
as §1

In brackets after ≈: the same amount, converted by molar mass.

A word on the MIC: it is the lowest concentration that inhibits growth of the organism. Usually IC50 stands for the concentration at which inhibition is half-maximal.

As for `CCNCC1CCCN(c2c(F)cc3c(=O)c(C(=O)O)cn(C4CC4)c3c2OCC)C1` (centres undefined), the MIC was 0.05 µg/mL (≈ 0.116 µM) in the experiment with Staphylococcus aureus [1]; 3.1 µg/mL (≈ 7.18 µM) against Clostridioides difficile; 3.1 µg/mL (≈ 7.18 µM) against Klebsiella pneumoniae; 0.2 µg/mL (≈ 0.463 µM) with Staphylococcus aureus [2]; above 3.1 µg/mL in the experiment on Pseudomonas aeruginosa; 0.4 µg/mL (≈ 0.927 µM) in experiment [3]. Further, the MIC was 1.6 µg/mL (≈ 3.71 µM) against Enterobacter cloacae; 0.8 µg/mL (≈ 1.85 µM) with Escherichia coli [4]; 3.1 µg/mL (≈ 7.18 µM) in the experiment with Bacteroides fragilis; above 3.1 µg/mL against Providencia rettgeri; 0.4 µg/mL (≈ 0.927 µM) with Clostridium perfringens; 0.2 µg/mL (≈ 0.463 µM) against Enterococcus faecalis. In addition, the MIC turned out to be 0.8 µg/mL (≈ 1.85 µM) in the experiment with Escherichia coli [5], 0.1 µg/mL (≈ 0.232 µM) in the experiment with Streptococcus pyogenes, 3.1 µg/mL (≈ 7.18 µM) against Cutibacterium acnes and 0.1 µg/mL (≈ 0.232 µM) in the experiment with Streptococcus pneumoniae. Moreover, the IC50 with V79 was 460 µg/mL (≈ 1070 µM).
On to `COc1c(N2CCNCC2)c(F)cc2c(=O)c(C(=O)O)cn(C3CC3)c12`, for which the MIC in the experiment on Staphylococcus aureus [1] stood at 0.05 µg/mL (≈ 0.138 µM); against Clostridioides difficile, 1.6 µg/mL (≈ 4.43 µM); against Klebsiella pneumoniae, 0.1 µg/mL (≈ 0.277 µM); in the experiment with Staphylococcus aureus [2], 0.2 µg/mL (≈ 0.553 µM); against Pseudomonas aeruginosa, 0.8 µg/mL (≈ 2.21 µM); in [3] it was 3.1 µg/mL (≈ 8.58 µM). The MIC stood at 0.025 µg/mL (≈ 0.0692 µM) with Enterobacter cloacae; 0.05 µg/mL (≈ 0.138 µM) in the experiment on Escherichia coli [4]; 0.8 µg/mL (≈ 2.21 µM) against Bacteroides fragilis; 0.1 µg/mL (≈ 0.277 µM) in the experiment with Providencia rettgeri; 0.4 µg/mL (≈ 1.11 µM) in the experiment on Clostridium perfringens; 0.2 µg/mL (≈ 0.553 µM) against Enterococcus faecalis. Further, the MIC against Escherichia coli [5] is 0.025 µg/mL (≈ 0.0692 µM); in the experiment with Streptococcus pyogenes, 0.1 µg/mL (≈ 0.277 µM); in the experiment on Cutibacterium acnes, 0.4 µg/mL (≈ 1.11 µM); against Streptococcus pneumoniae, 0.1 µg/mL (≈ 0.277 µM).
For `CCOc1c(N2CCC(N)C2)c(F)cc2c(=O)c(C(=O)O)cn(C3CC3)c12` (centres undefined), the MIC in the experiment on Staphylococcus aureus [1] worked out at 0.013 µg/mL (≈ 0.0346 µM); against Clostridioides difficile it was 3.1 µg/mL (≈ 8.26 µM); against Klebsiella pneumoniae it was 0.2 µg/mL (≈ 0.533 µM); against Staphylococcus aureus [2] it was 0.05 µg/mL (≈ 0.133 µM); with Pseudomonas aeruginosa it was 3.1 µg/mL (≈ 8.26 µM); in experiment [3] it was 0.8 µg/mL (≈ 2.13 µM). For the same molecule, the MIC against Enterobacter cloacae worked out at 0.1 µg/mL (≈ 0.266 µM); with Escherichia coli [4], 0.05 µg/mL (≈ 0.133 µM); against Bacteroides fragilis it was 1.6 µg/mL (≈ 4.26 µM); in the experiment with Providencia rettgeri it was 0.4 µg/mL (≈ 1.07 µM); with Clostridium perfringens, 0.8 µg/mL (≈ 2.13 µM); against Enterococcus faecalis, 0.1 µg/mL (≈ 0.266 µM). Also, the MIC in the experiment with Escherichia coli [5] was determined as 0.05 µg/mL (≈ 0.133 µM); with Streptococcus pyogenes, 0.2 µg/mL (≈ 0.533 µM); with Cutibacterium acnes, 3.1 µg/mL (≈ 8.26 µM); against Streptococcus pneumoniae, 0.1 µg/mL (≈ 0.266 µM). The molecule also displayed an IC50 with V79 of 210 µg/mL (≈ 559 µM).
For `NC1CCCN(c2c(F)cc3c(=O)c(C(=O)O)cn(C4CC4)c3c2Cl)C1` (centres undefined), the MIC in the experiment on Clostridioides difficile is 0.4 µg/mL (≈ 1.05 µM); in [3], 0.4 µg/mL (≈ 1.05 µM); in the experiment on Bacteroides fragilis it was 0.2 µg/mL (≈ 0.527 µM); with Clostridium perfringens, 0.1 µg/mL (≈ 0.263 µM); against Cutibacterium acnes it was 0.2 µg/mL (≈ 0.527 µM).
On to `COc1c(N2CC[C@@H](N)C2)c(F)cc2c(=O)c(C(=O)O)cn(C3CC3)c12`, for which the MIC came to 0.025 µg/mL (≈ 0.0692 µM) in the experiment with Staphylococcus aureus [1]; 0.8 µg/mL (≈ 2.21 µM) in the experiment on Clostridioides difficile; 0.025 µg/mL (≈ 0.0692 µM) with Klebsiella pneumoniae; 0.05 µg/mL (≈ 0.138 µM) against Staphylococcus aureus [2]; 0.8 µg/mL (≈ 2.21 µM) against Pseudomonas aeruginosa; 0.4 µg/mL (≈ 1.11 µM) in [3]. Moreover, the MIC was 0.025 µg/mL (≈ 0.0692 µM) with Enterobacter cloacae; 0.025 µg/mL (≈ 0.0692 µM) against Escherichia coli [4]; 0.4 µg/mL (≈ 1.11 µM) with Bacteroides fragilis; 0.05 µg/mL (≈ 0.138 µM) with Providencia rettgeri; 0.5 µg/mL (≈ 1.38 µM) in the experiment on Clostridium perfringens; 0.05 µg/mL (≈ 0.138 µM) in the experiment with Enterococcus faecalis. The minimal inhibitory concentration (MIC) with Escherichia coli [5] worked out at 0.025 µg/mL (≈ 0.0692 µM); with Streptococcus pyogenes it was 0.05 µg/mL (≈ 0.138 µM); with Cutibacterium acnes it was 0.2 µg/mL (≈ 0.553 µM); with Streptococcus pneumoniae, 0.05 µg/mL (≈ 0.138 µM).
With `COc1c(N2CCCC(N)C2)c(F)cc2c(=O)c(C(=O)O)cn(C3CC3)c12` (centres undefined), the MIC against Staphylococcus aureus [1] is 0.006 µg/mL (≈ 0.016 µM); in the experiment on Clostridioides difficile, 0.8 µg/mL (≈ 2.13 µM); against Klebsiella pneumoniae, 0.2 µg/mL (≈ 0.533 µM); against Staphylococcus aureus [2], 0.05 µg/mL (≈ 0.133 µM); in the experiment on Pseudomonas aeruginosa, 1.6 µg/mL (≈ 4.26 µM); in experiment [3], 0.8 µg/mL (≈ 2.13 µM). Also, the MIC is 0.1 µg/mL (≈ 0.266 µM) against Enterobacter cloacae; 0.1 µg/mL (≈ 0.266 µM) in the experiment on Escherichia coli [4]; 0.4 µg/mL (≈ 1.07 µM) against Bacteroides fragilis; 0.4 µg/mL (≈ 1.07 µM) in the experiment with Providencia rettgeri; 0.4 µg/mL (≈ 1.07 µM) against Clostridium perfringens; 0.025 µg/mL (≈ 0.0666 µM) with Enterococcus faecalis. Moreover, the MIC is 0.05 µg/mL (≈ 0.133 µM) with Escherichia coli [5], 0.013 µg/mL (≈ 0.0346 µM) against Streptococcus pyogenes, 0.2 µg/mL (≈ 0.533 µM) against Cutibacterium acnes and 0.013 µg/mL (≈ 0.0346 µM) with Streptococcus pneumoniae.
With `CCOc1c(N2CCCC(N)C2)c(F)c(N)c2c(=O)c(C(=O)O)cn(C3CC3)c12` (centres undefined), the MIC was determined as 0.013 µg/mL (≈ 0.0321 µM) in the experiment on Staphylococcus aureus [1]; 6.3 µg/mL (≈ 15.6 µM) against Clostridioides difficile; 0.4 µg/mL (≈ 0.989 µM) in the experiment with Klebsiella pneumoniae; 0.05 µg/mL (≈ 0.124 µM) in the experiment with Staphylococcus aureus [2]; 3.1 µg/mL (≈ 7.66 µM) in the experiment on Pseudomonas aeruginosa; 0.8 µg/mL (≈ 1.98 µM) in experiment [3]. Also, the MIC against Enterobacter cloacae came out at 0.2 µg/mL (≈ 0.495 µM); in the experiment with Escherichia coli [4], 0.2 µg/mL (≈ 0.495 µM); in the experiment with Bacteroides fragilis, 3.1 µg/mL (≈ 7.66 µM); with Providencia rettgeri, 0.8 µg/mL (≈ 1.98 µM); against Clostridium perfringens, 0.4 µg/mL (≈ 0.989 µM); in the experiment on Enterococcus faecalis it was 0.1 µg/mL (≈ 0.247 µM). The MIC is 0.1 µg/mL (≈ 0.247 µM) against Escherichia coli [5], 0.05 µg/mL (≈ 0.124 µM) against Streptococcus pyogenes, 3.1 µg/mL (≈ 7.66 µM) against Cutibacterium acnes and 0.025 µg/mL (≈ 0.0618 µM) in the experiment on Streptococcus pneumoniae.
As for `COc1c(N2CCN(C)CC2)c(F)cc2c(=O)c(C(=O)O)cn(C3CC3)c12`, the MIC turned out to be 0.05 µg/mL (≈ 0.133 µM) in the experiment with Staphylococcus aureus [1]; 0.8 µg/mL (≈ 2.13 µM) in the experiment on Clostridioides difficile; 0.2 µg/mL (≈ 0.533 µM) against Klebsiella pneumoniae; 0.1 µg/mL (≈ 0.266 µM) in the experiment on Staphylococcus aureus [2]; 0.8 µg/mL (≈ 2.13 µM) in the experiment on Pseudomonas aeruginosa; 1.6 µg/mL (≈ 4.26 µM) in experiment [3]. Moreover, the MIC in the experiment on Enterobacter cloacae is 0.1 µg/mL (≈ 0.266 µM); with Escherichia coli [4], 0.1 µg/mL (≈ 0.266 µM); in the experiment with Bacteroides fragilis, 0.2 µg/mL (≈ 0.533 µM); against Providencia rettgeri, 0.4 µg/mL (≈ 1.07 µM); with Clostridium perfringens it was 0.2 µg/mL (≈ 0.533 µM); against Enterococcus faecalis, 0.2 µg/mL (≈ 0.533 µM). Further, the MIC amounted to 0.1 µg/mL (≈ 0.266 µM) in the experiment with Escherichia coli [5], 0.1 µg/mL (≈ 0.266 µM) against Streptococcus pyogenes, 0.4 µg/mL (≈ 1.07 µM) in the experiment on Cutibacterium acnes and 0.1 µg/mL (≈ 0.266 µM) against Streptococcus pneumoniae.
